# PglD DTNB: C. jejuni PglD acetyltransferase inhibitors, primary screen, biochemical, DTNB colorimetric, single point | 360,000 tested, 0.098% active | purified PglD enzyme, DTNB colorimetric CoA detection | inhibition, % at 12.5 µM; in the data active means inhibition above about 16%, passing the limit was not always enough; inconclusive means no clear call, values can overlap the other calls
# CR mimetic SO: reduction of superoxide in aged yeast, primary screen, HTS; S. cerevisiae aged cells, superoxide DHE fluorescence; stronger effect = lower value; superoxide response (% of plate mean), % at 10 µM; 330,000 tested, 0.18% active; AID 2690, 2010;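 active means superoxide response under a set limit, about three screen SD below normal, cut at about 65% in these data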;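 further: yeast aged for seven days with compound at 30 °C before DHE staining; 100% = average MFI of all compound-treated wells on the plate with controls excluded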
# Cneo AK release: Cryptococcus neoformans cell lysis inducers, primary screen, AK release luminescence, single concentration; AID 651654, 2012; C. neoformans lysis, adenylate kinase release luminescence, 4 h; normalised: neutral wells 0, clomiphene wells 100; lysis activity, % at 15 µM; 360,000 tested, 0.2% active;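 active means mean lysis activity across replicates of at least 80%, whatever share of replicates individually reach that level; inactive means mean lysis activity below 80%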
#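 Assay system: Cryptococcus neoformans yeast cells / Dosing: single-point compound dose / Timing: 4 h at 37 °C static, read 1 h later / Measured by: luminescence of released adenylate kinase using an AK detection reagent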
# SUMO Mot1 rescue: yeast Mot1-301 growth rescue at high temperature, primary screen, SUMOylation pathway inhibitor project, S. cerevisiae, ATP luminescence, 38.5C | S. cerevisiae Mot1-301 growth rescue; percent above DMSO median, 100 means doubled | growth rescue, % at 18.8 µM | 320,000 tested, 1% active;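 active means every valid replicate shows activation above 250% relative to neutral control wells; inactive means the rest, any valid replicate at or below 250%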;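 further: OY570 slx delta 5 strain wells were the positive control but not used for scaling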
# Ecoli rRNA inh: reduced GFP signal of wild-type E. coli, primary screen, bacterial rRNA inhibitor project, GFP/RFP fluorescence, OD600, single point. E. coli WT GFP vs humanized-ribosome RFP mutants, 24 h; stronger effect = lower value; DMSO median 0, no signal -100. GFP signal change (wild-type ribosome), % (concentration not given with the values). 350,000 tested, 1.6% active. AID 720706, 2013;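 active means significant combined selectivity score with lowered wild-type GFP, culture density cut under 30%, mutant RFP and density less affected; inactive means any of these conditions unmet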
# HepG2 cytotox: cytotoxicity in HepG2 cells, dose response, cytotoxicity control, cell-based, CellTiter-Glo luminescence, cherry-pick, set 4 | shares compounds with Ecoli rRNA inh | HepG2 viability, ATP luminescence, 72 h | activity change, negative = cytotoxicity, unspecified at 26 µM | 30 tested, under 10 active;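 active means compounds whose fitted half-maximal signal-loss concentration is at most twice their highest valid dose; inconclusive means flat curve with 30 to 70% signal loss, or poor fit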
# AID977621: growth inhibition of wild-type GFP E. coli, dose response, H69 mutant RFP, cherry-pick | activity change, negative = inhibition at 50 µM | AID 977621, 2014 | shares compounds with Ecoli rRNA inh | 1,900 tested, under 10 active | E. coli wild-type GFP strain growth, fluorescence, 24 h;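 active means Wild-type ribosome reporter drop at least double the humanized mutant ribosome reporter drop, growth loss under a set limit; inconclusive means no clear call, values can overlap the other calls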;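 further: wild-type GFP and H69 mutant RFP strains grown together 50/50 in each well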
# AID977628: E. coli growth inhibition, wild-type GFP versus h24 humanized RFP strain, dose response, h24 mutant RFP vs wild-type GFP, cherry-pick; shares compounds with Ecoli rRNA inh; E. coli WT GFP strain growth, fluorescence, 24 h; activity change, negative = inhibition at 50 µM; 1,900 tested, under 10 active; AID 977628, 2014;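 active means compound lowering the normal-ribosome reporter at least twice as much as the humanized-ribosome reporter, growth loss under a set limit; inconclusive means no clear call, values can overlap the other calls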;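 further: wild-type GFP and h24 humanized RFP strains co-cultured 1 to 1 per well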
# * hit, by the source's call; u = inconclusive; x = no result given. This is a sample that favours compounds with a hit; in the whole collection about 2.2% have one here.
SMILES,PglD DTNB,CR mimetic SO,Cneo AK release,SUMO Mot1 rescue,Ecoli rRNA inh,AID977621,AID977628,others
O=C(c1ccccn1)N1C[C@H]2[C@@H](c3ccccc31)[C@@H](CO)N2C(=O)C1CCOCC1,0.1,x,1.5,x,3.8,x,x,
C[C@H](CO)N1C[C@H](C)[C@H](CN(C)S(=O)(=O)c2ccc(F)cc2)Oc2ccc(NC(=O)c3ccncc3)cc2C1=O,2.4,x,-4.4,x,-1.8,x,x,
O=C(Nc1cccc(Cl)c1)N1C[C@@H]2[C@H](c3ccccc31)[C@@H](CO)N2CC1CCCCC1,0.8,x,-2.5,x,-55.9*,u,x,
COc1cccc(NC(=O)CSc2nc3c(sc4ccccc43)c(=O)n2CCN(C)C)c1,x,111.3,x,x,-21.6*,u,-5.45,
C[C@H](CO)N1C[C@H](C)[C@@H](CN(C)Cc2cccc(C(F)(F)F)c2)OCc2ccccc2-c2ccccc2C1=O,x,x,x,x,-21.4,x,x,
COc1cc2c(cc1OC)CN(CC(=O)Nc1ccccc1SC)CC2,x,120.9,x,26.8,-20.5*,0.484,-6.99,
O=C(c1cc(C(=O)N2CCOCC2)c2nc3ccccc3n2c1)c1cc(Cl)cc(Cl)c1O,x,91.6,x,-17.2,-18.5*,x,u,
O=C(Cc1coc2ccc3ccccc3c12)NCc1ccccc1,2.2,82.0,0.2,5.9,-26.4*,-0.562,x,
C[C@@H]1CCCCO[C@@H](CN(C)Cc2ccccc2)[C@H](C)CN([C@H](C)CO)C(=O)c2cc(NC(=O)NC3CCCCC3)ccc2O1,3.2,x,3.0,x,-1.6,x,x,
O=C(c1ccc(-n2cccn2)cc1)N1CCc2ccccc2C1,-6.2,93.2,-2.7,-15.8,-27.3*,-5.85,u,
CN(C)CCNc1ncnc2c1sc1nc(N3CCCC3)c3c(c12)CC(C)(C)OC3,-4.4,91.7,3.1,9.1,-20.6*,x,-5.32,
CCN(CC)S(=O)(=O)c1ccc(N2CCCC2)c(NC(=O)c2ccccc2OC)c1,1.1,101.5,-0.3,7.5,-20.6*,-16.1,-9.85,
COc1ccc(NC(=O)N(C)C[C@@H]2OCCCC[C@@H](C)Oc3ccc(NC(=O)NC4CCCCC4)cc3C(=O)N([C@@H](C)CO)C[C@@H]2C)cc1,1.0,x,-2.8,x,-0.9,x,x,
COc1cccc(NC(=O)c2ccc(NCCCN3CCC(C)CC3)c([N+](=O)[O-])c2)c1,-2.5,99.0,-0.6,278.5,-25.4*,-3.49,u,
CC1(Cc2ccccc2C#N)C(=O)Nc2cc(-c3ccccc3Cl)ccc21 (stereo not given),-5.5,x,-1.1,x,-11.1*,x,x,HepG2 cytotox=8.46
COc1ccc(NC(=O)Nc2ccc3c(c2)C(=O)N([C@@H](C)CO)C[C@@H](C)[C@H](CN(C)S(=O)(=O)c2ccc(Cl)cc2)OCCCC[C@@H](C)O3)cc1,2.9,x,-14.0,x,8.4,x,x,
CC(C)NC(=O)N1C[C@@H]2C(c3ccccc3)[C@H](C1)N2CC(F)(F)F (stereo not given in full),x,x,x,x,-0.9,x,x,
CCCC(=O)N1CC2(CN(C(C)=O)C2)c2c(n(C)c3cc(OC)ccc23)[C@H]1CO,x,x,x,x,1.4,x,x,
Cc1ccc(OCC(O)CN2CCN(c3ccccn3)CC2)c(C)c1 (stereo not given),x,100.3,x,x,-17.3*,x,u,
CN1[C@H](C(=O)NCCN2CCCC2)[C@@H](CO)[C@@H]2Cn3c(ccc(/C=C/c4ccccc4)c3=O)[C@@H]21,x,x,x,x,4.0,x,x,
CO[C@H](CN(C)S(=O)(=O)c1ccc(Cl)cc1)[C@@H](C)CN(C(=O)Nc1ccccc1F)[C@@H](C)CO,-2.9,x,-2.1,x,-5.2,x,x,
CC(=C/c1ccccc1)/C=N/NC(=O)c1cccs1,2.2,92.9,-14.8,28.6,4.8,x,x,
COc1cccc(C(=O)Nc2nnc(S(=O)(=O)N(C)Cc3ccccc3)s2)c1,-2.3,95.2,13.7,-0.3,-22.6*,-17.1,-17.9,
COC(=O)c1sccc1NC(=O)CNC(=O)c1ccccc1,x,96.9,x,-14.1,-22.8*,-15.5,-13.7,
COc1ccccc1C(C(C(=O)c1ccccc1)N1CCOCC1)N1CCOCC1 (stereo not given),6.7,x,-1.0,x,-14.4*,-7.06,u,
SMILES,PglD DTNB,CR mimetic SO,Cneo AK release,SUMO Mot1 rescue,Ecoli rRNA inh,AID977621,AID977628,others
C=CCS(=O)(=O)c1cccc2cccnc12,x,91.2,x,3.7,24.2,x,x,
NC(=O)c1ccccc1NC(=O)c1ccc2ccccc2c1,3.0,96.3,-24.3,-7.7,-13.6,x,x,
O=C(O)CCC(=O)Nc1cccc(C(=O)Nc2cccc(Cl)c2)c1,6.8,96.7,-1.7,-2.4,x,x,x,
O=C(O)c1ccc(Cl)c(S(=O)(=O)Nc2ccccc2Cc2ccccc2)c1,6.6,115.4,7.7,3.7,-19.3*,x,u,
COc1cccc(NC(=O)c2ccc(NCCCN3CC(C)CC(C)C3)c([N+](=O)[O-])c2)c1 (stereo not given),x,x,x,x,-46.0*,u,-5.13,
O=C(NCc1ccccc1Cl)c1ccc2c(c1)SC1=NS(=O)(=O)CCN12,x,109.6,x,-28.0,-20.3*,-12.7,-9.44,
CCc1cc(C(c2ccc(F)cc2)N2CCOCC2)c(NC(=O)c2ccccc2)s1 (stereo not given),-7.6,103.6,2.2,1.4,x,x,x,
CCC(=O)N(C)C[C@@H]1Oc2cc(-c3ccc(C)cc3)ccc2S(=O)(=O)N([C@H](C)CO)C[C@@H]1C,-2.1,x,-6.1,x,-2.0,x,x,
O=[N+]([O-])c1cccc(-c2cn3nc(-c4ccccc4)c(-c4ccccc4)nc3n2)c1,6.3,118.7,0.9,7.2,x,x,x,
COC(=O)c1ccsc1NC(=O)c1cccc(OC)c1,x,93.7,x,144.8,-26.9*,4.44,-4.44,
C[C@@H]1CCCCO[C@H](CN(C)S(=O)(=O)c2cn(C)cn2)[C@@H](C)CN([C@@H](C)CO)C(=O)c2cc(NC(=O)C3CCCCC3)ccc2O1,0.5,x,-0.6,x,2.0,x,x,
Cc1cc(C(=O)OCC(=O)NCCc2ccc(S(N)(=O)=O)cc2)c2ccccc2n1,1.0,152.7,3.0,-8.1,3.5,x,x,
O=C(Cc1c(F)cccc1Cl)N(Cc1ccccc1)c1ccccn1,x,104.5,x,x,-20.9*,4.97,-5.9,

# Source: PubChem (several laboratories)
